From ChEMBL document CHEMBL1142853 (Bioorg Med Chem Lett, 2005)
pEC50, pKi: −log10 of the molar value.

Key:
[1] = molecular target: T1, 5-hydroxytryptamine receptor 2C (Homo sapiens, UniProt P28335); test: Inhibition constant against human 5-hydroxytryptamine 2C receptor [VGI isoforms] using [3H]mesulergine as radioligand with the compound (10 uM) dissolved in DMSO
T1 sequence (P28335 whole entry): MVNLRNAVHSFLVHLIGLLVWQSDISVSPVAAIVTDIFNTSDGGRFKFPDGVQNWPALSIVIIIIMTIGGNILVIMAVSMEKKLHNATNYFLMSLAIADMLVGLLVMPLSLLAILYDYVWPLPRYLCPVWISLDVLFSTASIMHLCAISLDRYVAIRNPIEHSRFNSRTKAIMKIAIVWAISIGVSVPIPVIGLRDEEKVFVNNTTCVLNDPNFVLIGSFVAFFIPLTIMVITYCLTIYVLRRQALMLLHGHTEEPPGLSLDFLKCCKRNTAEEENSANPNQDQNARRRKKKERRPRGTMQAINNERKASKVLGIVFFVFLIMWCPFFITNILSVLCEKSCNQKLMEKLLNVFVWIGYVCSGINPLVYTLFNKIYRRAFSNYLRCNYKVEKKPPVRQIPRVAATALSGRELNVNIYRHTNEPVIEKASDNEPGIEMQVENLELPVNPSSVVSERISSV
Method in brief: (§1)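 Competition binding with [3H]ketanserin (5-HT2A), [3H]mesulergine (5-HT2C) or [3H]LSD (5-HT2B) on receptor preparations. Compounds in 10% DMSO were first screened at a single concentration as duplicate determinations, each run in duplicate. Compounds giving >50% inhibition of specific binding were then tested in duplicate from 1 to 100,000 nM. Ki is the mean ± SD of computer-derived estimates, N = 4.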

[2] = molecular target: 5-hydroxytryptamine receptor 2A (Rattus norvegicus, UniProt P14842); test: Inhibition constant against rat 5-hydroxytryptamine 2A receptor using [3H]ketanserin as radioligand with the compound (10 uM) dissolved in DMSO; method in brief: as §1
[3] = molecular target: T2, 5-hydroxytryptamine receptor 2C (Rattus norvegicus, UniProt P08909); test: Inhibition constant against rat 5-hydroxytryptamine 2C receptor using [3H]mesulergine as radioligand with the compound (10 uM) dissolved in DMSO; method in brief: as §1
T2 sequence (P08909 whole entry): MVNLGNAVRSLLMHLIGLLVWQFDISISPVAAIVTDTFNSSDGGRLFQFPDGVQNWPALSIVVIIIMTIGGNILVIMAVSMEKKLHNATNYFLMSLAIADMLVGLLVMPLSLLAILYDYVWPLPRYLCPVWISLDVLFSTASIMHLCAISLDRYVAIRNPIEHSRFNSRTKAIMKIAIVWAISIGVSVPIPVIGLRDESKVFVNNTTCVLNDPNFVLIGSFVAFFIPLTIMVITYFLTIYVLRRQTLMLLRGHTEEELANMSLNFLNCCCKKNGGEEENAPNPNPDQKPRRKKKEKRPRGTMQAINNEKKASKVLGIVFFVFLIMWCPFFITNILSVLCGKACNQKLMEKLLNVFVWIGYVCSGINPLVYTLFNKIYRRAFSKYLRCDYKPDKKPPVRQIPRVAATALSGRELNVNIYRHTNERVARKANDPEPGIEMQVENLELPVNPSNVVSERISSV

[4] = molecular target: T3, 5-hydroxytryptamine receptor 2A (Homo sapiens, UniProt P28223); test: Inhibition constant against human 5-hydroxytryptamine 2A receptor using [3H]ketanserin as radioligand with the compound (10 uM) dissolved in DMSO; method in brief: as §1
[5] = molecular target: T1, 5-hydroxytryptamine receptor 2C; test: Inhibition constant against human 5-hydroxytryptamine 2C receptor [INI isoforms] using [3H]mesulergine as radioligand with the compound (10 uM) dissolved in DMSO; method in brief: as §1
[6] = molecular target: T4, 5-hydroxytryptamine receptor 2B (Homo sapiens, UniProt P41595); test: Antagonistic activity against accumulation of [3H]inositol phosphate in cells transiently expressing human 5-hydroxytryptamine 2B receptor determined by phosphoinositide hydrolysis assay; assay type: functional; conditions: filed as antagonist
Method in brief: (§2)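 Phosphoinositide hydrolysis assay with human receptors, 5-HT2A and 5-HT2C expressed stably and 5-HT2B transiently. Cells were loaded overnight with [3H]inositol (15 Ci/mmol; 1 mCi/mL as supplied) in inositol-free DMEM without serum.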

[7] = molecular target: T5, 5-hydroxytryptamine receptor 2C (Homo sapiens) (UniProt P28335); test: Antagonistic activity against accumulation of [3H]inositol phosphate in cells stably expressing human 5-hydroxytryptamine 2C receptor determined by phosphoinositide hydrolysis assay; assay type: functional; conditions: filed as antagonist; method in brief: as §2
T5 sequence (whole entry): T1 sequence (P28335 whole entry)

[8] = molecular target: T4, 5-hydroxytryptamine receptor 2B; test: Inhibition constant against human 5-hydroxytryptamine 2B receptor using [3H]LSD as radioligand with the compound (10 uM) dissolved in DMSO; method in brief: as §1
[9] = molecular target: T3, 5-hydroxytryptamine receptor 2A; test: Antagonistic activity against accumulation of [3H]-inositol phosphate in cells stably expressing human 5-hydroxytryptamine 2A receptor determined by phosphoinositide hydrolysis assay; assay type: functional; conditions: filed as antagonist; method in brief: as §2
[10] = molecular target: T4, 5-hydroxytryptamine receptor 2B; test: Effective concentration required for accumulation of [3H]inositol phosphate in cells transiently expressing human 5-hydroxytryptamine 2B receptor determined by phosphoinositide hydrolysis assay; assay type: functional
Method in brief: (§3)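 Phosphoinositide hydrolysis measured in cells expressing human 5-HT2A (stable) or 5-HT2B (transient) receptors, loaded overnight with [3H]inositol (15 Ci/mmol; 1 mCi/mL as supplied) in serum-free, inositol-free DMEM. Where SD is given, N ≥ 3.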

[11] = molecular target: T1, 5-hydroxytryptamine receptor 2C; test: Effective concentration required for accumulation of [3H]inositol phosphate in cells stably expressing human 5-hydroxytryptamine 2C receptor determined by phosphoinositide hydrolysis assay; assay type: functional
[12] = molecular target: T3, 5-hydroxytryptamine receptor 2A; test: Effective concentration required for accumulation of [3H]inositol phosphate in cells stably expressing human 5-hydroxytryptamine 2A receptor determined by phosphoinositide hydrolysis assay; assay type: functional; method in brief: as §3

Chain of 5-hydroxytryptamine receptor 2A (Rattus norvegicus, UniProt P14842) (P14842 whole entry): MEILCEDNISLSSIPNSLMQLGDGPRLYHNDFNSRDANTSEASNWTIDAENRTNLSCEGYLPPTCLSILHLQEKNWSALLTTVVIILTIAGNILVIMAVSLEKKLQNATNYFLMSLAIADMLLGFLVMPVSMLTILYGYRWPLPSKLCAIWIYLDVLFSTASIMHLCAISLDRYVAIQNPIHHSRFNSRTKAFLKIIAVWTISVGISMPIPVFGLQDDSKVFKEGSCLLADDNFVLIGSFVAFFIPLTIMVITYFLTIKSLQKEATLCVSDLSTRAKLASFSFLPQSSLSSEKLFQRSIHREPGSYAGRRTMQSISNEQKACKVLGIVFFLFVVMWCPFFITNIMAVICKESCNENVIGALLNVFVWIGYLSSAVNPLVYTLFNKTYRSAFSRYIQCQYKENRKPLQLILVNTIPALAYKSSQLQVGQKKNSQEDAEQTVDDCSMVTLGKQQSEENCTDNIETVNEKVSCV
T4 sequence (P41595 whole entry): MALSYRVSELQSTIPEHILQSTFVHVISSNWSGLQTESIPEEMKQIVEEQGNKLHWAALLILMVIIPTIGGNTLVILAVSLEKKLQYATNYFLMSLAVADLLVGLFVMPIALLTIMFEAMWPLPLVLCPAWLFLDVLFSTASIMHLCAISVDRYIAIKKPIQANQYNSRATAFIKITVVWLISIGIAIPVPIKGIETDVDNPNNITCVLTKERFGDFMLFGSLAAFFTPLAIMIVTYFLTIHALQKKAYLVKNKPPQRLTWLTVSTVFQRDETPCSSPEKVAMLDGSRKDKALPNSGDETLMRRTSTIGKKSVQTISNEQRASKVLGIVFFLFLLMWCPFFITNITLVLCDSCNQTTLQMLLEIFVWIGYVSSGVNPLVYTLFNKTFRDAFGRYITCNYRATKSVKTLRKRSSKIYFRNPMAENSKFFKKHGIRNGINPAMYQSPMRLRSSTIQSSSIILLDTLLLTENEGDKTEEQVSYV
T3 sequence (P28223 whole entry, canonical isoform): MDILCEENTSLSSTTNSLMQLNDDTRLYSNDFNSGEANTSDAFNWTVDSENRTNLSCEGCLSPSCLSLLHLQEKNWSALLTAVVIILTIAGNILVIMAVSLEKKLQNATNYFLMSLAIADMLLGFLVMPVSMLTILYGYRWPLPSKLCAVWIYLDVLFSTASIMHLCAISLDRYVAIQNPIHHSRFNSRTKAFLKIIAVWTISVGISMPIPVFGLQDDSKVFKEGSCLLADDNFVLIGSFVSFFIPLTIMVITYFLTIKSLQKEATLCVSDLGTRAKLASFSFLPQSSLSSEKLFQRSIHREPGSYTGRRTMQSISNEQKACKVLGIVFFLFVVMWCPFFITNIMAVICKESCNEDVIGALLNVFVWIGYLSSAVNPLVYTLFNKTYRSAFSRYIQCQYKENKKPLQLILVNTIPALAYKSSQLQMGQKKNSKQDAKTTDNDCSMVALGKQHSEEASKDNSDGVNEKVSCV

Compound | pKi [1] | pKi [2] | pKi [3] | pKi [4] | pKi [5] | Activity [6] | Activity [7] | pKi [8] | Activity [9] | pEC50 [10] | pEC50 [11] | pEC50 [12]
Cc1[nH]c2cccc(O)c2c1CCN(C)C | 6.27 | 5.77 | 5.89 | 6.91 |  |  |  |  |  |  |  | 
CCCCn1cc(CCN(C)C)c2c(OP(=O)(O)O)cccc21 | 6.68 | < 5.00 | 5.24 | 5.52 | 7.14 | Antagonist | Antagonist | 6.77 | Antagonist |  |  | 
CN(C)Cc1cn(C)c2cccc(O)c12 | 6.90 |  |  | 6.30 | 7.06 |  |  | 5.91 |  |  |  | 
CN(C)CCc1c[nH]c2cc(O)ccc12 | 5.17 | < 5.00 | 4.72 | 5.12 | < 5.00 |  |  | 5.20 |  |  |  | 
CN(C)Cc1c[nH]c2cccc(O)c12 | 7.90 | 6.08 | 7.31 | 6.03 | 7.62 | Antagonist | Antagonist | 5.91 | Antagonist |  |  | 
CN(C)CCc1c[nH]c2cccc(F)c12 | 7.08 | 6.00 | 6.44 | 6.47 | 7.09 |  |  | 8.08 |  | 5.93 | 7.00 | 6.02
CN(C)CCc1cn(C)c2cccc(O)c12 | 7.48 | 6.23 | 7.32 | 6.05 | 8.15 |  |  | 7.42 |  |  | 7.92 | 6.20
CN(C)CCCc1c[nH]c2cccc(O)c12 | 7.08 |  |  | 6.23 | 5.95 |  |  | 7.01 |  |  |  | 
CN(C)CCc1cn(C)c2cccc(OP(=O)(O)O)c12 | 6.27 | < 5.00 | < 5.00 | < 5.00 | < 5.00 |  |  | 5.26 |  |  |  | 
CN(C)CCn1ccc2c(O)cccc21 | 5.38 | < 5.00 | 5.03 |  | 5.66 |  |  |  |  |  |  | 
CN(C)CCc1c[nH]c2cccc(OP(=O)(O)O)c12 [PSILOCYBIN] |  |  |  |  |  |  |  |  |  |  | 6.30 | 5.46
CN1CCN(CCc2c[nH]c3cccc(O)c23)CC1 |  | 5.16 | < 5.00 | 5.01 | 6.99 |  |  | 6.94 |  |  |  | 
CC(Cc1c[nH]c2cccc(O)c12)N(C)C (centres undefined) |  |  |  | 6.01 | 6.90 |  |  | 6.13 |  |  |  | 
Oc1cccc2[nH]cc(CCN3CCCC3)c12 | 5.75 |  |  | 6.37 | 6.56 |  |  | 6.37 |  |  |  | 
CCCCn1cc(CCN(C)C)c2c(O)cccc21 | 7.85 | 6.70 | 7.80 | 6.51 | 8.36 |  |  | 8.24 |  |  | 6.23 | 7.49
Oc1cccc2[nH]cc(CCN3CCCc4ccccc43)c12 |  | 5.08 | 5.84 |  | 6.33 |  |  | 5.25 |  |  |  | 
